We go through one compound from publication PMC11610768 (The AAPS journal, 2023).

Molecules are shown by their SMILES. Where two headings read alike, the source gives them in different places.

The conditions of series [1]: single oral dose study, tumor-bearing mice; cited from earlier work.
The conditions of series [2]: animal models; cited from earlier work.
The subject of series [3] is ccK18. The series is described as follows: ccK18 quantification in mouse plasma. The class given is in vivo, mice. The note with it: single IV dose 10 mg/kg, 2–4 h after dosing; vehicle approx 700 U/L.
Series [4] relates to cyclin D1 in SKOV3 cells. Put plainly: Concentration- and time-dependent changes in cyclin D1 in SKOV3 cells. Format: cell-based, human. Summed up:
(§1)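 Cells grown in RPMI 1640 with 10% FBS and 1% antibiotic-antimycotic, seeded overnight at 37°C, 5% CO2, then exposed to test compound (DMSO) at 0–15 µM for 24 h. SKOV3 only: 2–24 h time course at 2.5 and 10 µM, and washout after 24 h at 10 µM with recovery at 4, 8, 24 h. Cyclin D1 measured by sandwich ELISA (5 µg protein, duplicates, OD 450 nm) and by western blot (20 µg lysate, β-actin reprobe).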

Series [5] relates to cyclin D1 in A2780 cells. The series is described as follows: Concentration-dependent changes in cyclin D1 in A2780 cells. The class given is cell-based, human. The note with it: 24 h exposure, 1-15 µM, ELISA. Summed up: as §1
Series [6] deals with xenograft tumor models. The note with it: 60 mg/kg QD; cited from earlier work.
The subject of series [7] is colorectal tumors. To be noted: APCmin/+ mouse, cited from earlier work.
Series [8] relates to mortalin. The series is described as follows: Western blot of total mortalin in ovarian cancer cells. Format: cell-based, human.
The format of series [9] is in vivo, mice. Summed up:
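Tumour-bearing nude mice (intraperitoneal SKOV3) received 60 mg/kg oral daily for 7 days in 30% Kolliphor HS 15. Saphenous blood was taken at 1, 4, 6, 8, 12 h after the first dose and at troughs 24–144 h, with 3 mice per point in rotating subgroups. Tissues were taken after the last dose. For HPLC-UV, plasma or tissue homogenate (3 mL/g phosphate buffer, pH 7.4) plus internal standard underwent acetonitrile precipitation, centrifugation and filtration. LLOQ 5 ng/mL; values given as mean ± SD.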

Series [10] deals with cyclin D1 in SKOV3 tumors. The series is described as follows: Cyclin D1 in SKOV3 xenograft tumors. Format: in vivo, mice. To be noted: 60 mg/kg oral once daily, observed at 12 h. The procedure, abridged:
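Female athymic nude mice (Foxn1nu, 6–8 weeks) were given intraperitoneal SKOV3-luc cells, and tumours were confirmed after about 3 weeks. Dosing: 60 mg/kg oral, daily for 7 days, as a suspension in 30% Kolliphor HS 15 (6 mg/mL, 10 mL/kg); vehicle controls, n = 3. Tumours were taken after the last dose; archived 24-h single-dose tumours were also used. Lysate (5 µg protein) run in a total cyclin D1 sandwich ELISA in duplicate, read at OD 450 nm.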

Where [11] appears, read: 60 mg/kg oral once daily for seven days.
The mark [12] stands for this setting: 60 mg/kg oral once daily, at 1 h.

In the case of `CC1(C)CC(C)(C)c2cc(NC(=S)Nc3ccc([N+](=O)[O-])cc3)ccc2S1` [SHetA2], the elimination half-life in series [1] is reported as 4.5 h. Besides, the “adverse effects in genetic toxicology assays and toxicity tests” value in series [2] is “no adverse effects observed”. The “peak plasma ccK18 level” value in [3] is 913 U/L. Moreover, the “cyclin D1 level restored, of baseline” value in [4] (24 h after drug removal, after 24 h exposure to 10 µM) is recorded as “over 80%”. In addition, in series [4] (Homo sapiens, SK-OV-3, read-out: IC50 of cyclin D1 reduction), the IC50 was in the range of 4 to 5 µM. Further, the “maximum inhibition of cyclin D1 levels” value in [4] (SKOV3 cells, 24 h exposure, 1-15 µM, ELISA) is recorded as ~ 70%. The “time at which cyclin D1 levels began to recover after drug removal” value in series [4] (after 24 h exposure to 10 µM, drug removed from culture medium) turned out to be 4 h. In series [4] (cancer cells (cell line not named at the place), dose-dependent), the “cyclin D1 reduction / inhibition observed” value is reported as “up to 70%”. Also, the “maximum inhibition of cyclin D1 levels” value in series [5] is ~ 80%. In addition, the antitumor activity in series [6] is reported as 40–60%. Besides, the “reduction of cyclin D1 in the tumors” value in series [7] (30 mg/kg QD) is on record as 50%. Besides, the “reduction of cyclin D1 in the tumors” value in [7] (60 mg/kg QD) is recorded as 90%. Also, the “reduction of incidence of colorectal tumors” value in [7] (QD doses of 30 or 60 mg/kg) is recorded as “over 50%”. In addition, in series [8], the “effect on total mortalin levels” value was “no effect”. For the same compound, in [9] (setting [11]), the “accumulation of the drug in plasma” value is reported as “No significant accumulation” and the “mean trough concentrations in the plasma” value came to 18.8 ± 6.6 ng/mL. Also, in series [9] (setting [12]), the peak tumor concentration entry is “around 4,000 ng/ml” and the “peak tumor concentration (equivalent)” value is listed as ~ 10 µM. Further, the “maximum reduction in cyclin D1 in tumor” value in series [10] is on record as ~ 70%.
